Converted amounts (≈) assume the structure as drawn. The source made the active and inactive calls. The calls are words filed in the database; no cut-off is given here.
How the values were obtained:
[1] = tested on: Staphylococcus aureus; assay: Antimicrobial activity against methicillin-sensitive Staphylococcus aureus ATCC 6538 at 100 ug after 20 hrs by agar plate diffusion assay; format: functional, organism-based
Procedure, shortened: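 Agar disk diffusion. Cells were grown on Mueller-Hinton agar at 37 °C for 24 h, resuspended in Mueller-Hinton broth to 108 CFU/mL and incubated again. They were then diluted to 105 CFU/mL and used to inoculate Mueller-Hinton agar plates. 6 mm disks loaded with 100 µg compound were placed on the plates and incubated 20 h at 37 °C. Inhibition zones >10 mm were scored positive.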

[2] = tested on: Staphylococcus aureus; assay: Antimicrobial activity against methicillin-resistant Staphylococcus aureus 0002 at 100 ug after 20 hrs by agar plate diffusion assay; format: functional, organism-based
Procedure, shortened: (§1)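 Disk diffusion against MRSA clinical isolates from Tokushima University Hospital. Cells were grown on Mueller-Hinton agar at 37 °C for 24 h, resuspended in Mueller-Hinton broth, and diluted to 10^5 CFU/mL to seed Mueller-Hinton agar plates. 6 mm disks loaded with 100 µg compound were incubated 20 h at 37 °C. Inhibition zones over 10 mm in diameter were scored positive.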

[3] = tested on: Staphylococcus aureus; assay: Antimicrobial activity against methicillin-resistant Staphylococcus aureus 0007 at 100 ug after 20 hrs by agar plate diffusion assay; format: functional, organism-based; procedure, shortened: as §1
[4] = tested on: Staphylococcus aureus; assay: Antimicrobial activity against methicillin-resistant Staphylococcus aureus 0004 after 20 hrs by serial twofold dilution method; format: functional; conditions: Staphylococcus aureus, 0004, 20 h
Procedure, shortened: (§2)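 Agar dilution MIC on Mueller-Hinton agar, following the Japanese Society for Antimicrobial Chemotherapy (1981) method. MRSA clinical isolates from Tokushima University Hospital were grown on Mueller-Hinton agar at 37 °C for 24 h, then resuspended in Mueller-Hinton broth. Suspensions of 1 × 10^6 CFU/mL were spotted with a replicating device. Plates were read after 20 h at 37 °C.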

[5] = tested on: Staphylococcus aureus; assay: Antimicrobial activity against methicillin-resistant Staphylococcus aureus 0021 after 20 hrs by serial twofold dilution method; format: functional; conditions: Staphylococcus aureus, 0021, 20 h; procedure, shortened: as §2
[6] = tested on: Staphylococcus aureus; assay: Antimicrobial activity against methicillin-resistant Staphylococcus aureus 0003 after 20 hrs by serial twofold dilution method; format: functional; conditions: Staphylococcus aureus, 0003, 20 h; procedure, shortened: as §2
[7] = tested on: Staphylococcus aureus; assay: Antimicrobial activity against methicillin-resistant Staphylococcus aureus 0020 after 20 hrs by serial twofold dilution method; format: functional; conditions: Staphylococcus aureus, 0020, 20 h; procedure, shortened: as §2
[8] = tested on: Staphylococcus aureus; assay: Antimicrobial activity against methicillin-resistant Staphylococcus aureus 0001 at 100 ug after 20 hrs by agar plate diffusion assay; format: functional, organism-based; procedure, shortened: as §1
[9] = tested on: Staphylococcus aureus; assay: Antimicrobial activity against methicillin-resistant Staphylococcus aureus 0006 at 100 ug after 20 hrs by agar plate diffusion assay; format: functional, organism-based; procedure, shortened: as §1
[10] = tested on: Staphylococcus aureus; assay: Antimicrobial activity against methicillin-resistant Staphylococcus aureus 0017 after 20 hrs by serial twofold dilution method; format: functional; conditions: Staphylococcus aureus, 0017, 20 h; procedure, shortened: as §2
[11] = tested on: Staphylococcus aureus; assay: Antimicrobial activity against methicillin-resistant Staphylococcus aureus 0003 at 100 ug after 20 hrs by agar plate diffusion assay; format: functional, organism-based; procedure, shortened: as §1
[12] = tested on: Staphylococcus aureus; assay: Antimicrobial activity against methicillin-resistant Staphylococcus aureus 0020 at 100 ug after 20 hrs by agar plate diffusion assay; format: functional, organism-based; procedure, shortened: as §1
[13] = tested on: Staphylococcus aureus; assay: Antimicrobial activity against methicillin-resistant Staphylococcus aureus 0002 after 20 hrs by serial twofold dilution method; format: functional; conditions: Staphylococcus aureus, 0002, 20 h; procedure, shortened: as §2
[14] = tested on: Staphylococcus aureus; assay: Antimicrobial activity against methicillin-resistant Staphylococcus aureus 0012 after 20 hrs by serial twofold dilution method; format: functional; conditions: Staphylococcus aureus, 0012, 20 h; procedure, shortened: as §2
[15] = tested on: Staphylococcus aureus; assay: Antimicrobial activity against methicillin-resistant Staphylococcus aureus 0019 after 20 hrs by serial twofold dilution method; format: functional; conditions: Staphylococcus aureus, 0019, 20 h; procedure, shortened: as §2
[16] = tested on: Staphylococcus aureus; assay: Antimicrobial activity against methicillin-resistant Staphylococcus aureus 0018 at 100 ug after 20 hrs by agar plate diffusion assay; format: functional, organism-based; procedure, shortened: as §1
[17] = tested on: Staphylococcus aureus; assay: Antimicrobial activity against methicillin-resistant Staphylococcus aureus 0005 at 100 ug after 20 hrs by agar plate diffusion assay; format: functional, organism-based; procedure, shortened: as §1
[18] = tested on: Staphylococcus aureus; assay: Antimicrobial activity against methicillin-resistant Staphylococcus aureus 0017 at 100 ug after 20 hrs by agar plate diffusion assay; format: functional, organism-based; procedure, shortened: as §1
[19] = tested on: Staphylococcus aureus; assay: Antimicrobial activity against methicillin-resistant Staphylococcus aureus 0016 at 100 ug after 20 hrs by agar plate diffusion assay; format: functional, organism-based; procedure, shortened: as §1
[20] = tested on: Staphylococcus aureus; assay: Antimicrobial activity against methicillin-resistant Staphylococcus aureus 0016 after 20 hrs by serial twofold dilution method; format: functional; conditions: Staphylococcus aureus, 0016, 20 h; procedure, shortened: as §2
[21] = tested on: Staphylococcus aureus; assay: Antimicrobial activity against methicillin-resistant Staphylococcus aureus 0022 after 20 hrs by serial twofold dilution method; format: functional; conditions: Staphylococcus aureus, 0022, 20 h; procedure, shortened: as §2
[22] = tested on: Staphylococcus aureus; assay: Antimicrobial activity against methicillin-resistant Staphylococcus aureus 0006 after 20 hrs by serial twofold dilution method; format: functional; conditions: Staphylococcus aureus, 0006, 20 h; procedure, shortened: as §2
[23] = tested on: Staphylococcus aureus; assay: Antimicrobial activity against methicillin-resistant Staphylococcus aureus 0005 after 20 hrs by serial twofold dilution method; format: functional; conditions: Staphylococcus aureus, 0005, 20 h; procedure, shortened: as §2
[24] = tested on: Staphylococcus aureus; assay: Antimicrobial activity against methicillin-resistant Staphylococcus aureus 0013 at 100 ug after 20 hrs by agar plate diffusion assay; format: functional, organism-based; procedure, shortened: as §1
[25] = tested on: Staphylococcus aureus; assay: Antimicrobial activity against methicillin-resistant Staphylococcus aureus 0009 at 100 ug after 20 hrs by agar plate diffusion assay; format: functional, organism-based; procedure, shortened: as §1
[26] = tested on: Staphylococcus aureus; assay: Antimicrobial activity against methicillin-resistant Staphylococcus aureus 0009 after 20 hrs by serial twofold dilution method; format: functional; conditions: Staphylococcus aureus, 0009, 20 h; procedure, shortened: as §2
[27] = tested on: Staphylococcus aureus; assay: Antimicrobial activity against methicillin-resistant Staphylococcus aureus 0008 at 100 ug after 20 hrs by agar plate diffusion assay; format: functional, organism-based; procedure, shortened: as §1
[28] = tested on: Staphylococcus aureus; assay: Antimicrobial activity against methicillin-resistant Staphylococcus aureus 0004 at 100 ug after 20 hrs by agar plate diffusion assay; format: functional, organism-based; procedure, shortened: as §1
[29] = tested on: Staphylococcus aureus; assay: Antimicrobial activity against methicillin-resistant Staphylococcus aureus 0022 at 100 ug after 20 hrs by agar plate diffusion assay; format: functional, organism-based; procedure, shortened: as §1
[30] = tested on: Staphylococcus aureus; assay: Antimicrobial activity against methicillin-resistant Staphylococcus aureus 0008 after 20 hrs by serial twofold dilution method; format: functional; conditions: Staphylococcus aureus, 0008, 20 h; procedure, shortened: as §2
[31] = tested on: Staphylococcus aureus; assay: Antimicrobial activity against methicillin-resistant Staphylococcus aureus 0013 after 20 hrs by serial twofold dilution method; format: functional; conditions: Staphylococcus aureus, 0013, 20 h; procedure, shortened: as §2
[32] = tested on: Staphylococcus aureus; assay: Antimicrobial activity against methicillin-resistant Staphylococcus aureus 0021 at 100 ug after 20 hrs by agar plate diffusion assay; format: functional, organism-based; procedure, shortened: as §1
[33] = tested on: Staphylococcus aureus; assay: Antimicrobial activity against methicillin-resistant Staphylococcus aureus 0019 at 100 ug after 20 hrs by agar plate diffusion assay; format: functional, organism-based; procedure, shortened: as §1
[34] = tested on: Staphylococcus aureus; assay: Antimicrobial activity against methicillin-resistant Staphylococcus aureus 0018 after 20 hrs by serial twofold dilution method; format: functional; conditions: Staphylococcus aureus, 0018, 20 h; procedure, shortened: as §2
[35] = tested on: Staphylococcus aureus; assay: Antimicrobial activity against methicillin-resistant Staphylococcus aureus 0012 at 100 ug after 20 hrs by agar plate diffusion assay; format: functional, organism-based; procedure, shortened: as §1
[36] = tested on: Staphylococcus aureus; assay: Antimicrobial activity against methicillin-resistant Staphylococcus aureus 0001 after 20 hrs by serial twofold dilution method; format: functional; conditions: Staphylococcus aureus, 0001, 20 h; procedure, shortened: as §2
[37] = tested on: Staphylococcus aureus; assay: Antimicrobial activity against methicillin-resistant Staphylococcus aureus 0007 after 20 hrs by serial twofold dilution method; format: functional; conditions: Staphylococcus aureus, 0007, 20 h; procedure, shortened: as §2

Compound | Activity [1] | Activity [2] | MIC [4] | MIC [5] | MIC [6] | MIC [7] | MIC [10] | MIC [13] | MIC [14] | MIC [15] | MIC [20] | MIC [21] | MIC [22] | MIC [23] | MIC [26] | MIC [30] | MIC [31] | MIC [34] | MIC [36] | MIC [37] | also measured
COc1ccc(-c2cc(C=O)cc3ccc(O)c(OC)c23)cc1OC | inactive | – | – | – | – | – | – | – | – | – | – | – | – | – | – | – | – | – | – | – | –
COc1cc(-c2c3c(cc4cc(OC)c(O)cc24)C(=O)OC3)ccc1O [DETETRAHYDROCONIDENDRIN] | inactive | Active | > 64 µg/mL | > 64 µg/mL | 8 µg/mL (≈ 22.7 µM) | 4 µg/mL (≈ 11.4 µM) | > 64 µg/mL | 8 µg/mL (≈ 22.7 µM) | > 64 µg/mL | > 64 µg/mL | 16 µg/mL (≈ 45.4 µM) | > 64 µg/mL | 8 µg/mL (≈ 22.7 µM) | 8 µg/mL (≈ 22.7 µM) | > 64 µg/mL | 8 µg/mL (≈ 22.7 µM) | > 64 µg/mL | > 64 µg/mL | > 64 µg/mL | 16 µg/mL (≈ 45.4 µM) | Activity [3]: Active; Activity [8]: Active; Activity [9]: Active; Activity [11]: Active; Activity [12]: Active; Activity [16]: Active; Activity [17]: Active; Activity [18]: Active; Activity [19]: Active; Activity [24]: Active; Activity [25]: Active; Activity [27]: Active; Activity [28]: Active; Activity [29]: Active; Activity [32]: Active; Activity [33]: Active; Activity [35]: Active
COc1cc2c(cc1OC)C(O)c1c(C=O)cc3ccc(O)c(OC)c3c1-2 (stereo unspecified) [VITROFOLAL C] | inactive | Active | > 64 µg/mL | > 64 µg/mL | > 64 µg/mL | 64 µg/mL (≈ 175 µM) | > 64 µg/mL | 64 µg/mL (≈ 175 µM) | > 64 µg/mL | > 64 µg/mL | 64 µg/mL (≈ 175 µM) | > 64 µg/mL | 64 µg/mL (≈ 175 µM) | 64 µg/mL (≈ 175 µM) | > 64 µg/mL | 64 µg/mL (≈ 175 µM) | > 64 µg/mL | > 64 µg/mL | > 64 µg/mL | 64 µg/mL (≈ 175 µM) | Activity [3]: Active; Activity [8]: Active; Activity [9]: Active; Activity [11]: Active; Activity [12]: Active; Activity [16]: Active; Activity [17]: Active; Activity [18]: Active; Activity [19]: Active; Activity [24]: Active; Activity [25]: Active; Activity [27]: Active; Activity [28]: Active; Activity [29]: Active; Activity [32]: Active; Activity [33]: Active; Activity [35]: Active
COc1cc2c(cc1OC)-c1c(c(C=O)cc3ccc(O)c(OC)c13)C2=O [VITROFOLAL D] | inactive | Active | > 64 µg/mL | > 64 µg/mL | 32 µg/mL (≈ 87.8 µM) | 16 µg/mL (≈ 43.9 µM) | > 64 µg/mL | 16 µg/mL (≈ 43.9 µM) | > 64 µg/mL | > 64 µg/mL | 16 µg/mL (≈ 43.9 µM) | > 64 µg/mL | 16 µg/mL (≈ 43.9 µM) | 16 µg/mL (≈ 43.9 µM) | > 64 µg/mL | 16 µg/mL (≈ 43.9 µM) | > 64 µg/mL | > 64 µg/mL | > 64 µg/mL | 16 µg/mL (≈ 43.9 µM) | Activity [3]: Active; Activity [8]: Active; Activity [9]: Active; Activity [11]: Active; Activity [12]: Active; Activity [16]: Active; Activity [17]: Active; Activity [18]: Active; Activity [19]: Active; Activity [24]: Active; Activity [25]: Active; Activity [27]: Active; Activity [28]: Active; Activity [29]: Active; Activity [32]: Active; Activity [33]: Active; Activity [35]: Active
COc1cc(-c2cc(C=O)cc3cc(OC)c(O)cc23)ccc1O [VITROFOLAL E] | inactive | – | > 64 µg/mL | > 64 µg/mL | > 64 µg/mL | 64 µg/mL (≈ 197 µM) | > 64 µg/mL | > 64 µg/mL | > 64 µg/mL | > 64 µg/mL | > 64 µg/mL | > 64 µg/mL | > 64 µg/mL | > 64 µg/mL | > 64 µg/mL | > 64 µg/mL | > 64 µg/mL | > 64 µg/mL | > 64 µg/mL | > 64 µg/mL | –
